Like-named read-outs stand apart in the source and are kept apart here.
Key:
HDAC4 = HDAC4 (Homo sapiens, UniProt P56524); assay: HDAC enzyme activity assay; assay type: biochemical; conditions: for remaining activity at 50 µM: read-out: Residual HDAC4 activity at 50 μM
Method in brief: (§1)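 HDAC4 and HDAC8 were in-house recombinant enzymes. Each was preincubated with inhibitor, either a single 50 μM screen or serial dilutions, for 60 min at 30 °C in Tris-HCl pH 8.0/KCl/Pluronic buffer. Substrate was 20 μM Boc-Lys(trifluoroacetyl)-AMC for 60 min at 30 °C, stopped with 1.7 μM SATFMK, and developed with trypsin. AMC fluorescence was read at 350/450 nm and reported as residual activity or as IC50 from a four-parameter logistic fit.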

HDAC2 = HDAC2 (Homo sapiens, UniProt Q92769); assay: HDAC enzyme activity assay; assay type: biochemical
Method in brief: (§2)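 Commercial enzyme was preincubated with serial inhibitor dilutions for 60 min at 30 °C in 25 mM Tris-HCl pH 8.0, 75 mM KCl and 0.001% Pluronic F-127. Reaction was started with 50 μM Boc-Lys(acetyl)-AMC, run 60 min at 30 °C, and stopped with 4.17 μM SAHA. Trypsin (0.4 mg/ml) released AMC, read at Ex 350/Em 450 nm. IC50 came from a four-parameter logistic fit.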

HDAC8 [1] = biological target: T1, HDAC8 (Homo sapiens, UniProt Q9BY41); assay: HDAC enzyme activity assay; assay type: biochemical; conditions: for remaining activity at 50 µM: read-out: Residual HDAC8 activity at 50 μM
T1 sequence (Q9BY41 1-377): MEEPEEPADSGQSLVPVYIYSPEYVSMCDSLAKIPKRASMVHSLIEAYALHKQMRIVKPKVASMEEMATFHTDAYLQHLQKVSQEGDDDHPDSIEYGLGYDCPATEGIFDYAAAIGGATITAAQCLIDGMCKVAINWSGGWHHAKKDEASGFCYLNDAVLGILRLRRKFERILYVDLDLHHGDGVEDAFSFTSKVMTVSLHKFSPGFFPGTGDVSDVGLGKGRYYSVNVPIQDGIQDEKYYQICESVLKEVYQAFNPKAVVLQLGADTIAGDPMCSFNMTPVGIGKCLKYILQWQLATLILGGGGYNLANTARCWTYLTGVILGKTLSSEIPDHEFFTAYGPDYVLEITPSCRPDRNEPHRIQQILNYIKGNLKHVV
Method in brief: as §1

K-562 leukemia cells = assay: Differential Nuclear Staining; assay type: cell-based, human
Method in brief: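 Cells were seeded at 10,000/well and exposed to test compound for 48 h at 1% (v/v) final DMSO. The first screen used a single concentration with controls in quadruplicate. Dose-response used 0.5–100 μM in triplicate. Controls: DMSO vehicle, hydrogen peroxide (positive), untreated (negative). Hoechst 33342 plus PI were added 2 h before automated imaging, and colocalised signal was scored as dead. […] Two-tailed t-test versus DMSO.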

HDAC8 [2] = biological target: T1, HDAC8; assay: Thermal shift assay; assay type: binding
CEM cells = assay: Apoptosis by annexin V-FITC/PI flow cytometry; assay type: cell-based, human; conditions: compound at CC50 (IC50) concentration, 24 h
Method in brief: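 CEM cells were seeded in 24-well plates and held overnight at 37 °C in CO2. Medium was replaced and cells were exposed to test compound for 24 h. Controls were untreated cells and 1% DMSO. Cells were PBS-washed and spun at 500 × g for 5 min at 4 °C, then resuspended in ice-cold binding buffer with annexin V-FITC and PI. They were kept 15 min on ice in the dark, diluted, and read by flow cytometry for live and apoptotic fractions.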

HDAC3 = HDAC3 (Homo sapiens, UniProt O15379); assay: HDAC enzyme activity assay; assay type: biochemical
Method in brief: as §2

GLUT4 = biological target: T2, GLUT4 (Homo sapiens, UniProt P14672); assay: GLUT transport inhibition assay in hxt0 yeast cells; assay type: cell-based; conditions: 50 μM compound, 5 mM C14-glucose
T2 sequence (P14672 1-509): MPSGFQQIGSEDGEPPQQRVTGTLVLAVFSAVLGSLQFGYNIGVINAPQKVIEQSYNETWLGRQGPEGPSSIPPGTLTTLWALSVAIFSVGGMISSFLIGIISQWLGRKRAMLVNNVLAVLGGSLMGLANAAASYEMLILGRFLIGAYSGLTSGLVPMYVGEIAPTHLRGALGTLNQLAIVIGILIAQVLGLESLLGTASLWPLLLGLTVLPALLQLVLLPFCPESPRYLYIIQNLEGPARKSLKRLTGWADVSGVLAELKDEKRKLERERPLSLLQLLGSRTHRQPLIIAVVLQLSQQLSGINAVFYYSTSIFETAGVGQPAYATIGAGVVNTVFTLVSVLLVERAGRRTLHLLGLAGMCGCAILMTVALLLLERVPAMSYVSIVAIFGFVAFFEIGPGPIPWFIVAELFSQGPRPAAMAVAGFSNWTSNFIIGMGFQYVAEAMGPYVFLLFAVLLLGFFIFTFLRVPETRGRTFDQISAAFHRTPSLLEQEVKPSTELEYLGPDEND
Method in brief: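 Human GLUT4 was expressed in VW4000fgy1erg4 yeast (1% maltose, then 0.2% glucose, SC-uracil). GLUT5 was expressed in VW4000 (YEP with 2% maltose and G418, then 2% fructose). PBS-washed cells were exposed to 50 μM test compound. Uptake of 14C-glucose (5 mM, GLUT4) or 14C-fructose (10 mM, GLUT5) ran 10 min, followed by quench, filtration and scintillation counting. Activity was relative to 1% DMSO and to saturating phloretin (GLUT4) or MSNBA (GLUT5). Triplicates.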

[3] = read-out: IC50 HDAC4, HDAC panel, no unit in table, text b26: micromolar range

Chain of HDAC4 (P56524 648-1057 limits assumed): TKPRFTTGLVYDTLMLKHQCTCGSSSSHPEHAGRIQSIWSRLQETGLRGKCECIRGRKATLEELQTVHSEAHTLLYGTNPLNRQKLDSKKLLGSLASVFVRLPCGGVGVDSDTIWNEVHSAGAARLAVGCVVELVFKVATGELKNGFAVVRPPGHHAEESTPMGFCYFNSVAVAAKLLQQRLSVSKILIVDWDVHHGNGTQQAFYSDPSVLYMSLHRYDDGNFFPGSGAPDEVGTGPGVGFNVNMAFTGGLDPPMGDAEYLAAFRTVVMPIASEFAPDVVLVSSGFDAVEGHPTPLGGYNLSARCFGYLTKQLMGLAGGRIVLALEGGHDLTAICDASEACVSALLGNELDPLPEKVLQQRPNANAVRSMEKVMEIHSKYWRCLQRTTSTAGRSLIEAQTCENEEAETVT
Chain of HDAC2 (Q92769 whole entry): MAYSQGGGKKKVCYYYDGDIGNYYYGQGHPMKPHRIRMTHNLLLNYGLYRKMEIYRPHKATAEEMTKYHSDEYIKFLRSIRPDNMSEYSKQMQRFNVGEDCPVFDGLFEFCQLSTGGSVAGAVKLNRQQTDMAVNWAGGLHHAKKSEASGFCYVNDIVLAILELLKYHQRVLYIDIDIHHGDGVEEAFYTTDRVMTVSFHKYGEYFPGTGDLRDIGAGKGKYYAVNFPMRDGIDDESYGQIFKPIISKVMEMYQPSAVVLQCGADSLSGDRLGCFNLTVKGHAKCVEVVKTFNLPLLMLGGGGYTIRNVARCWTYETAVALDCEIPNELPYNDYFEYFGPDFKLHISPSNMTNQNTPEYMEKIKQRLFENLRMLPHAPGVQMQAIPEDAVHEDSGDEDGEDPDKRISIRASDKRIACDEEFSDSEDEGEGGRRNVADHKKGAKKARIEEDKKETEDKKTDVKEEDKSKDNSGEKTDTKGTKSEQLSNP
Chain of HDAC3 (O15379 whole entry): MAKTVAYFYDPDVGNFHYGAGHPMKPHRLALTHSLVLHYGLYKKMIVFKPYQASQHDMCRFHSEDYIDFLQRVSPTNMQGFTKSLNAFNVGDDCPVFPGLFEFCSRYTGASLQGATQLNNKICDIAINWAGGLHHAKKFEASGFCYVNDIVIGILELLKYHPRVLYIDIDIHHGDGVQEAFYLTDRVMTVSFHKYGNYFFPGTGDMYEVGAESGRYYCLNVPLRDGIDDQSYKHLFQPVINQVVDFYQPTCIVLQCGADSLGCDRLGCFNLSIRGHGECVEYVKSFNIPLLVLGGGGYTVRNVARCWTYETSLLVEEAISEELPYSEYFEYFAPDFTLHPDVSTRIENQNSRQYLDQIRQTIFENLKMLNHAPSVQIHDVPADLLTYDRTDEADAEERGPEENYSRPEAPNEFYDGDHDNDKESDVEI
Chain of HDAC3 (Q9Y618 395-489 partner limits assumed): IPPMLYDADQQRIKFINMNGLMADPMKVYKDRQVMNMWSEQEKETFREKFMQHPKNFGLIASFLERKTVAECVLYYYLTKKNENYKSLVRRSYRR

| IC50 (HDAC4) [µM] | IC50 (HDAC4; [3]) [µM] | remaining activity at 50 µM (HDAC4) [%] | IC50 (HDAC2) [µM] | IC50 (HDAC8 [1]) [µM] | remaining activity at 50 µM (HDAC8 [1]) [%] | IC50 (HDAC3) [µM] | relative transport activity of GLUT4 (GLUT4) | SMILES | cell death at 100 μM (K-562 leukemia cells; K562, DNS assay, 48 h, 100 μM) [% cell death at 100 μM] | Thermal shift (ΔT), stabilizing effect on HDAC8 (HDAC8 [2]) | live cells (CEM cells) [%] | percent of apoptotic cells (CEM cells) [%] | CC50 (K-562 leukemia cells; Homo sapiens, K562, 48 h) [µM] |
| --- | --- | --- | --- | --- | --- | --- | --- | --- | --- | --- | --- | --- | --- |
| > 50 | > 50 | 76 | 45 | 23 ± 1.1 | 17 | > 50 | – | Cc1c(NC(=O)CN2C(=O)SC(=Cc3ccccn3)C2=O)c(=O)n(-c2ccccc2)n1C [Compound P10, N-(1,5-dimethyl-3-oxo-2-phenyl-2,3-dihydro-1H-pyrazol-4-yl)-2-(2,4-dioxo-5-(pyridin-2-ylmethylene)thiazolidin-3-yl)acetamide] | 27.06 | did not confer significant stability to the protein | 29.89 | 55.19 | – |
| > 50 | > 50 | 97 | 41 | 9.3 ± 1 | 22 | > 50 | ineffective | O=C(CN1C(=O)SC(=Cc2ccccn2)C1=O)Nc1nc2ccccc2s1 [Compound P19, N-(benzo[d]thiazol-2-yl)-2-(2,4-dioxo-5-(pyridin-2-ylmethylene)thiazolidin-3-yl)acetamide] | – | about 0.3 °C | 30.86 | 60.97 | 85.4 ± 3.25 |

— paper PMC7302971 (Bioorganic chemistry, 2020)
